Screening results as filed in PubChem BioAssay.
Beta cell apopt: blocks beta cell apoptosis | INS-1E cytokine-induced death, ATP luminescence, 48 h; percent of positive-control rescue, neutral wells zero | protection from apoptosis, % (concentration not given with the values) | 300,000 compounds, 0.8% hits | AID 435005;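 active = Every replicate reaches about 75%, or at least half do and their mean reaches it too, limit read from the data; inconclusive = At least half of replicates reach the limit but their mean does not; inactive = Under half of replicates reach the limit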;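 also: higher means more ATP so stronger rescue from cytokine killing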
SKKanGAS inh: inhibitors of SKKanGAS S. pyogenes growth in kanamycin (SK-promoter or general growth effect) | BacTiter-Glo, 6 h | inhibition, % at 7.5 µM | 300,000 compounds, 1.3% hits;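 active = mean replicate score, as percent of positive control median, at least 50; inconclusive = mean below 50 but one replicate at or above 50; inactive = mean and every replicate below 50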;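 also: strain carries kanamycin resistance gene driven by streptokinase promoter and grows in 40 µg/ml kanamycin; loss of luminescence reflects streptokinase promoter inhibition or plain growth inhibition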
Calb FLC: C. albicans growth modulation with fluconazole. 300,000 compounds, 0.57% hits. C. albicans CaCi-2 (fluconazole-resistant clinical isolate) + fluconazole, Alamar Blue growth, 48 h. growth inhibition, % (test concentration not listed). AID 1979;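 active = growth inhibition above about 58% in most replicates, limit read from the data, passing the limit was not always enough; inconclusive = exactly half the replicates above a set limit; inactive = most replicates below a set limit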;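 also: all wells also contain fluconazole at 8 µg/ml as a sub-toxic cotreatment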
CSC inhib: blocks cancer stem cells; AID 2717; 300,000 compounds, 1.1% hits; inhibition, % at 7.5 µM; cancer stem cell-like cells viability, luminescence; in the data active = inhibition above about 75%; inconclusive = no clear call, values can overlap the other calls; tested in HMLE shEcad cells
T cruzi repl: blocks replication of Trypanosoma cruzi; T. cruzi beta-gal in NIH3T3, luminescence, 90 h; inhibition, % (concentration not given with the values); 300,000 compounds, 1.4% hits;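 active = mean inhibition across valid replicates above about 55%, limit read from the data; inconclusive = mean below that limit but half or more replicates reach it; inactive = mean below it, under half of replicates reach it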;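 also: signal also drops with host cell toxicity which is not excluded here; higher percent means less beta-gal luminescence so fewer parasites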
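Assay system: NIH/3T3 fibroblasts plus reporter T. cruzi. Amount: NIH/3T3 cells, 5,000 per well. Buffer or medium: DMEM, 2% fetal bovine serum. Doses: compound pinned at 50 nL/well, DMSO. Schedule: ≥90 h infection period, 3 h prior cell attachment. Signal: luminescent β-galactosidase signal after 60 min lysis. Read-out: parasite load inhibition, %.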
Mdm2 MdmX PPI: human Mdm2/MdmX binding inhibition; O15151+Q00987; SaOS-2 split-luciferase Mdm2/MdmX complementation, luminescence; inhibition, % at 8 µM; 330,000 compounds, 3% hits; AID 485346;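 active = inhibition of at least 50% at 8 µM in the primary screen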
Target sequence (O15151 whole entry, looked up): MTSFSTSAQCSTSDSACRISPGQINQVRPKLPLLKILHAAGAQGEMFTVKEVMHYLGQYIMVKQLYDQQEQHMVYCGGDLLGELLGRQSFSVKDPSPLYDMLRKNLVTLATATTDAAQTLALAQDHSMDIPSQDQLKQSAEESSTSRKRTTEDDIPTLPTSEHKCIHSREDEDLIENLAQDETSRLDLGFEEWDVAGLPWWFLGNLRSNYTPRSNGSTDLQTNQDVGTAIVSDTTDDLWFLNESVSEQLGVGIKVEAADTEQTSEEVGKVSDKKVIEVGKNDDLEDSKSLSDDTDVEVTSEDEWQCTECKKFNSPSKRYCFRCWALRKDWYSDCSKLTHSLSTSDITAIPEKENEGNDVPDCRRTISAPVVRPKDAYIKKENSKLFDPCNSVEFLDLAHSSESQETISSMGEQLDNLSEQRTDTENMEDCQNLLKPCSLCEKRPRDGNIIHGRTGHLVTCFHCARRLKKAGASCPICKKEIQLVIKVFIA
Target sequence (Q00987 whole entry, looked up): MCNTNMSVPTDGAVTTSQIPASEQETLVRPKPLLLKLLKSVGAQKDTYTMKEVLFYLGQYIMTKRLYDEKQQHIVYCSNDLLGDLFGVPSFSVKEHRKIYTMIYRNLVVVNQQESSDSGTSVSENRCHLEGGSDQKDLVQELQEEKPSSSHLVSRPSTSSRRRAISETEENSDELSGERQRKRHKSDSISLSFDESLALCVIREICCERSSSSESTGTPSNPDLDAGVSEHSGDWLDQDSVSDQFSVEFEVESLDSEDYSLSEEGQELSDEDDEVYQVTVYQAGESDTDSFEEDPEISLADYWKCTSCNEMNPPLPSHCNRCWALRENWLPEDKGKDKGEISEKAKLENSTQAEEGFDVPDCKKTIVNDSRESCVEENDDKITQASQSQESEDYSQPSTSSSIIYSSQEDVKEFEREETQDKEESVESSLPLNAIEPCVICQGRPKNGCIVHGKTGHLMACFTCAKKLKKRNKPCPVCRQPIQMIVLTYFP
Each line names hits and unclear results; the compound was inactive in the other large screens. Most compounds without a hit are left out; they make up all but 5.7% or so of the library.

Cc1nc2ccccc2c(=O)n1-c1cc([N+](=O)[O-])cc([N+](=O)[O-])c1	T cruzi repl 55
Cc1cc(OCC(=O)N2CCC(C(=O)NCC(C)C)CC2)c2c3c(c(=O)oc2c1)CCCC3	none
NCCc1nc2ccccc2s1	none
CN1CCc2nc3sc(C#N)c(N)c3c(-c3cccs3)c2C1	T cruzi repl 67
Cc1ccc(NC(=O)CCNC(=O)N2C[C@H]3C[C@@H](C2)c2cccc(=O)n2C3)c(C)c1	none (no result: Beta cell apopt)
Cc1ccsc1C(=O)C1CCCN(Cc2cnc(N(C)C)s2)C1 (configuration not stated)	T cruzi repl 59
O=P1(Oc2ccccc2)C[C@@H](O)[C@@H](O)[C@H](COCc2ccccc2)O1 (some centres not stated)	none
CC/C(=N\Nc1ccccc1)c1c(O)n(-c2ccc(OC)cc2)c(=O)[nH]c1=O	CSC inhib 76 (no result: T cruzi repl)
Cc1ccsc1C(=O)C1CCCN(Cc2cnc(N3CCOCC3)s2)C1 (configuration not stated)	T cruzi repl 60
Nc1ccc(CCN2CCN(c3cccc(C(F)(F)F)c3)CC2)cc1	CSC inhib 95 (no result: Calb FLC)
Cc1ccc(-c2cc(-c3ccc(C)cc3)[n+](-c3ccc(C(=O)[O-])cc3)c(-c3ccc(C)cc3)c2)cc1	Beta cell apopt 98, SKKanGAS inh 78
COC(=O)C1=C(c2ccccc2)C[C@@H]2CC[C@H]1N2C(=O)NCC1CC1	none
CCCCCCn1c(=O)c(C(=O)Nc2c(C)n(C)n(-c3ccccc3)c2=O)c(O)c2ccccc21	SKKanGAS inh 89
O=C(Nc1nccs1)c1c(O)c2c(n(Cc3ccco3)c1=O)CCCC2	SKKanGAS inh 55
COc1ccc(CNCCc2ccc(Cl)cc2)c(OC)c1OC	T cruzi repl 64
COC(=O)C1=C(c2ccc(OCc3ccccc3)cc2)C[C@@H]2CC[C@H]1N2C(=O)NCCCc1ccccc1	none (no result: SKKanGAS inh, Calb FLC, T cruzi repl)
CCCCCCOc1ccc(CN2CCN(C)CC2)cc1	Beta cell apopt 109, T cruzi repl 68 (no result: CSC inhib)
Cc1ccsc1C(=O)C1CCCN(Cc2cnn(C(C)C)c2)C1 (configuration not stated)	T cruzi repl 66
COc1cc(/C=C2\C(=O)NC(=O)N(c3ccccc3)C2=O)cc(OC)c1OC	none
Cc1nc2ccccc2c(=O)n1-c1ccncc1	none
CN1CCc2nc(N)c(C#N)c(-c3ccccc3)c2C1	none (no result: Beta cell apopt)
Cc1cc(OCC(=O)NC(Cc2ccc(Cl)cc2)C(=O)O)c2c3c(c(=O)oc2c1)CCCC3 (configuration not stated)	none
Cc1ccc(-c2nc3ccccc3c(=O)n2-c2ccc(O)cc2)cc1	none
CCCCn1c(=O)c(C(=O)Nc2ccccn2)c(O)c2ccccc21	SKKanGAS inh 53
CCCCn1c(=O)c(C(=O)NCCc2ccccc2)c(O)c2ccccc21	SKKanGAS inh 54, Calb FLC inconclusive
Fc1ccc(CCNCc2ccc(Cl)c(Cl)c2)cc1	T cruzi repl 67
CN1CCN(S(=O)(=O)c2cnc(Cl)c(Br)c2)CC1	none
Cc1cc(-c2ccccc2)cc(C)[n+]1Cc1ccccc1	Beta cell apopt 109
CCCCn1c(=O)c(C(=O)Nc2ccc(C)cn2)c(O)c2ccccc21	none
c1ccc2c3c([nH]c2c1)C1(CCNCC1)NCC3	Beta cell apopt 87
COc1ccc2[nH]c(C)c(CCNCc3cc(OC)c(OC)c(OC)c3)c2c1	none
Cc1sc2ncn(CC(=O)NCCCC(=O)N3CCC4(CC3)OCCO4)c(=O)c2c1C	none (no result: Beta cell apopt, SKKanGAS inh, Calb FLC, T cruzi repl)
COc1ccc(-c2[nH]ncc2CNC(C)Cc2cccc(C)n2)cc1F (configuration not stated)	none
c1ccc(C2OCCN3CCCCC23)cc1 (configuration not stated)	none (no result: SKKanGAS inh, Calb FLC, CSC inhib, T cruzi repl)
CCC1(CC)C(=O)N(Cc2ccccc2)C(=O)N(Cc2ccccc2)C1=O	T cruzi repl 61
CCCC(CCC)C(=O)OC[N+](C)(C)CCOC(=O)C(O)(c1ccccc1)C1CCCC1 (configuration not stated)	T cruzi repl 55
CCc1ccc(CNCCc2ccc(F)cc2)cc1	T cruzi repl 59
COC(=O)C1=C(c2cccc(OCc3ccccc3)c2)C[C@@H]2CC[C@H]1N2C(=O)NCc1ccc2[nH]ccc2c1	none (no result: SKKanGAS inh, Calb FLC, T cruzi repl)
Cc1nc2ccc(Cl)cc2c(-c2ccccc2)c1C(=O)O	none
CCOC(=O)C(O)(c1ccc(NC(=O)NC)cc1)C(F)(F)F (configuration not stated)	none
CCOC(=O)c1cncn1[C@H](C)c1ccccc1	none (no result: Calb FLC)
CCc1ccc(CN2CCCC(C(=O)c3sccc3C)C2)o1 (configuration not stated)	T cruzi repl 55
Cc1ccc(-n2c(-c3cccs3)nc3ccccc3c2=O)cc1	CSC inhib 78
C[C@H]1O[C@@H](OC2CC[C@]3(C=O)[C@H]4CC[C@]5(C)[C@@H](C6=CC(=O)OC6)CC[C@]5(O)[C@@H]4CC[C@]3(O)C2)CC2OC(C)(C)OC21 (some centres not stated)	CSC inhib 101 (no result: Mdm2 MdmX PPI)
COc1ccccc1N1C(=O)CC(=O)NC1=O	none
COC12CCC3(CC1C(C)(O)C(C)(C)C)[C@H]1Cc4ccc(OC5OC(C(=O)O)[C@@H](O)C(O)[C@H]5O)c5c4[C@@]3(CCN1CC1CC1)C2O5 (some centres not stated)	none (no result: Beta cell apopt, SKKanGAS inh, Calb FLC, CSC inhib, T cruzi repl)
Nc1c(C(=O)OCc2ccccc2)c2nc3ccccc3nc2n1Cc1cccs1	SKKanGAS inh 56
CCCCCn1c(=O)c(C(=O)Nc2ccccc2)c(O)c2ccccc21	none
c1ccc(CN2CCc3nc4ccccc4cc3C2)cc1	Calb FLC 76
COc1cc(OC)c(OC)cc1CNCCc1ccc(F)cc1	T cruzi repl 63
c1ccc(-c2ccncc2)cc1	none (no result: Beta cell apopt, SKKanGAS inh, Calb FLC, CSC inhib, T cruzi repl)
CCN(CC)C(=O)c1ccc(NC(=O)Nc2ccccc2F)cc1	SKKanGAS inh 71, CSC inhib 81
c1ccc2sc(C3CCNCC3)nc2c1	T cruzi repl 64 (no result: Mdm2 MdmX PPI)
O=c1c2ccccc2nc(/C=C/c2ccc(O)cc2)n1-c1ccccc1O	none
COC(=O)C1=C(c2cccc(C#N)c2)C[C@@H]2CC[C@H]1N2C(=O)NCC1CC1	none (no result: SKKanGAS inh, Calb FLC, T cruzi repl)
Nc1cc(C(=O)Nc2ccc(Cl)cc2)ccc1N1CC2CC(C1)c1cccc(=O)n1C2 (configuration not stated)	none
CCOC(=O)Cc1csc(NC(=O)c2c(O)c3ccccc3n(CCC(C)C)c2=O)n1	SKKanGAS inh 68
CCCCCCn1c(=O)c(C(=O)Nc2nc(CC(=O)OCC)cs2)c(O)c2ccccc21	none
COc1cc(/C=C/c2nc3ccccc3c(=O)n2-c2cccc(O)c2)ccc1O	none
COc1cccc(NP(=O)(Oc2ccccc2Cl)Oc2ccccc2Cl)c1	none
CCC(=O)N1CC(=O)Nc2ccc(Br)cc2C1c1ccccc1 (configuration not stated)	none
Nc1ccc2ccc3cccc[n+]3c2c1	none
CCCCc1ccc(NC2=NCCCS2)cc1	none
CCCCCn1c(=O)c(C(=O)NCc2ccccc2Cl)c(O)c2ccccc21	Beta cell apopt 101
